An excerpt weighted towards active compounds, which were near 1.3% of everything screened.
LEDGF integ inh = blocks HIV-1 LEDGF/p75-dependent DNA integration; TR-FRET IN-LEDGF/p75 DNA integration, Eu/Cy5; inhibition, % at 3.7 µM; hit rate 0.64% among 370,000; AID 743269;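 active = inhibition above the screen-wide mean plus 3 SD, cut at about 13% in these data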;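 also: signal is the Cy5 over europium emission ratio at 671 and 618 nm; 0% = plate median of compound wells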
ARFGAP1 inh = rat ARFGAP1 inhibition | Q62848 | Arfgap1-stimulated ARF1 GTP hydrolysis, GDP FP detection | hit rate 0.26% among 360,000 | inhibition, % at 16.5 µM;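 active = inhibition above a per-plate limit, mean inhibition of low control wells plus 3 SD, cut at about 25% in these data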;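 also: 0% = DMSO wells with enzyme and 100% = wells lacking Arfgap1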
Target sequence (Q62848 1-136 limits assumed): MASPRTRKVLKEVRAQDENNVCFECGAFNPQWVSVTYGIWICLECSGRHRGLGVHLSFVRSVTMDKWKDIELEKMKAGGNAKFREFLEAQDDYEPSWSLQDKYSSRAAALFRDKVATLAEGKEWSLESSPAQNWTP
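System: truncated rat Arfgap1 GAP domain / Medium: HEPES-based buffer, pH 7.5 / Also added: N-terminally truncated human ARF1-GTP substrate / Incubation: enzyme reaction 120 min at 25 °C after 20 min preincubation / Measured by: FP of antibody-bound GDP Alexa 633 tracer, ex 620/em 688 nm / Replicates: singlicate, each compound tested once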
ASAP1 inh = ASAP1 ArfGAP inhibition | Q9ULH1 | ASAP1-stimulated ARF1 GTP hydrolysis, GDP FP detection | inhibition, % at 16.5 µM | hit rate 0.19% among 360,000 | AID 624377; in the data active = inhibition above about 25%;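 also: 0% = vehicle with enzyme and substrate and 100% = no enzyme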
Target sequence (Q9ULH1 325-724 limits assumed): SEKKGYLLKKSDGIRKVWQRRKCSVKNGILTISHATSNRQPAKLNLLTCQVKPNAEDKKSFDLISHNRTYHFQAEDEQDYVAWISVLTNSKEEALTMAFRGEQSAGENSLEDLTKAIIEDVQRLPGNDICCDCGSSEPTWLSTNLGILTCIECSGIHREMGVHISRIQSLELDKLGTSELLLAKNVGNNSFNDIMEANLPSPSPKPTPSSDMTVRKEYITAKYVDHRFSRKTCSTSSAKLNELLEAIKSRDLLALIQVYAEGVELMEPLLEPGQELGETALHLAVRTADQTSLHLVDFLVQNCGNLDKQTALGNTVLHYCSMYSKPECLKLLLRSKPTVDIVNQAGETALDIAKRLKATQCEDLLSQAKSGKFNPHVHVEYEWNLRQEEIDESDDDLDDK
TDP2 inh = blocks human TDP2 phosphodiesterase activity; inhibition, % at 12.8 µM; hit rate 0.34% among 370,000; AID 720702; recombinant TDP2, T5PNP hydrolysis, p-nitrophenol absorbance 415 nm; O95551;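 active = inhibition above the mean of all tested compounds plus 3 SD, set per campaign, cut at about 25% in these data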;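 also: 0% = DMSO with enzyme and 100% = buffer with substrate but no TDP2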
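Evaluation: % inhibition relative to enzyme-containing and enzyme-free wells. Material: recombinant human TDP2. Benchmarks: enzyme-free and DMSO wells. Timing: enzyme reaction with compound for 2 h at 37 °C. Compound dosing: 12.8 µM only. Measured by: p-Nitrophenol epi absorbance. Reagent: T5PNP substrate at 5 mM, a TopII-DNA adduct mimic. Replication: single well per compound.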
Casp6 inh = caspase-6 (human) enzyme inhibition. P55212. purified caspase-6, Z-VEID-R110 cleavage fluorescence. inhibition, % at 12.5 µM. hit rate 0.53% among 350,000;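 active = mean inhibition across replicates at least about 35%, with every replicate also reaching that limit, limit read from the data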;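 also: 0% = median of neutral control wells and 100% = no fluorescence left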
An asterisk follows results filed as active; / = not tested or not shown; ! = not active in a repeat.

SMILES | LEDGF integ inh | ARFGAP1 inh | ASAP1 inh | TDP2 inh | Casp6 inh
Cc1ccccc1NC(=O)C(C)OC(=O)C1CC(=O)N(Cc2ccco2)C1 (stereo unspecified) | 2.0 | 6.2 | -2.1 | 0.0 | 55.3*
Cc1occc1C(=O)NCc1ccccc1 | -0.3 | 2.1 | -3.7 | 9.3 | /
O=[N+]([O-])c1ccc(COc2cccc(CNc3ccc(F)cc3)c2)cc1 | 0.9 | 4.3 | -17.6 | -3.0 | /
O=C(CCN1C(=O)c2ccccc2C1=O)N1CCN(Cc2ccccc2)CC1 | -1.1 | 8.8 | -9.1 | -3.2 | -1.0
Cc1cc(NC(=O)c2ccc(C)c([N+](=O)[O-])c2)no1 | -0.5 | 8.2 | -0.3 | 4.5 | 5.9
CCN(CC(=O)Nc1ccccc1OC)C(=O)CN1C(=O)NC(C)(c2ccc(C)cc2)C1=O (stereo unspecified) | 0.7 | -9.6 | 4.2 | 2.6 | 3.5
CC1(C(=O)NCc2ccccc2)CN(S(C)(=O)=O)CC(=O)N1CCc1ccccc1 (stereo unspecified) | 0.0 | -2.8 | 0.5 | 4.2 | 0.2
CCCCn1c(N)c(N(CCC(C)C)C(=O)CSc2nncn2-c2ccccc2)c(=O)[nH]c1=O | -0.1 | 1.5 | -0.6 | -2.4 | 6.4
Cc1ccc(CN2C(=O)N/C(=C\c3cccn3-c3cccc(C(=O)O)c3)C2=O)cc1 | 4.7 | 0.8 | 2.4 | 1.2 | 60.3*
COc1cccc(NC(=O)CN(C)C(=O)Cc2ccc3c(c2)CCC3)c1 | -0.9 | 0.2 | 3.0 | 1.4 | -1.7
CC(C)CC#Cc1ccc2c(c1)O[C@@H](CN(C)C(=O)c1ccncc1)[C@H](C)CN([C@H](C)CO)S2(=O)=O | / | / | / | / | 0.4
CCN(CC)C(=O)Oc1ccc(Br)cc1C(=O)Nc1ccc(F)cc1F | 3.3 | 5.7 | 0.1 | -24.2 | -2.2
COc1ccc(C(=O)C(C)OC(=O)c2nc3nccc(C)n3n2)cc1 (stereo unspecified) | -2.7 | -6.3 | 6.1 | -5.3 | 91.2*
CCn1c(C)nc2cc(C(=O)N/N=C/c3cccc(OC)c3O)ccc21 | -8.6 | 10.6 | 7.2 | -15.1 | -7.4
Cc1ccccc1-c1nc(CS(=O)(=O)CC(=O)NCCN2CCCC2)c(C)o1 | 0.1 | 0.5 | -2.8 | 0.2 | 36.0*
Cc1cc(N2C(=O)C(O)=C(C(=O)c3cc4ccccc4o3)C2c2ccc(Br)cc2)no1 (stereo unspecified) | 0.9 | -9.4 | 7.8 | 4.8 | 47.6*
COc1cc(/C=C2\SC(=O)NC2=O)ccc1Oc1ccc([N+](=O)[O-])cc1[N+](=O)[O-] | -2.2 | 1.0 | -1.1 | -4.5 | 38.8*
COc1ccc(/C(O)=C2\C(=O)C(=O)N(Cc3ccco3)C2c2cc(OC)ccc2OC)cc1 (stereo unspecified) | 1.1 | -16.0 | 0.9 | 6.7 | /
COc1ccc2c([N+](=O)[O-])c(Cl)[nH]c2c1 | 8.4 | 4.8 | 7.1 | 21.3 | 62.7*
Cc1[nH]c2ccccc2c1/C=N/NC(N)=S | -5.7 | -4.8 | -7.4 | 1.0 | 2.0
COC(=O)C[C@H]1C[C@@H]2c3cc(NS(C)(=O)=O)ccc3O[C@@H]2[C@H](CO)O1 | / | / | / | / | -1.9
Cc1ccc(S(=O)(=O)C(C#N)c2nc3ccccc3nc2N2CCCC2)cc1 (stereo unspecified) | 6.8 | -3.0 | 9.3 | 36.7* | /
O=C(O)CCCC(=O)OCCCc1cc2ccccc2c(=O)o1 | -0.1 | 8.0 | -0.2 | 7.5 | 37.4*
C[C@H]1CN([C@@H](C)CO)S(=O)(=O)c2ccc(C#CCN(C)C)cc2O[C@H]1CN(C)Cc1ccc2c(c1)OCO2 | / | / | / | / | 36.1*
Cc1nn(C)cc1/C=N\NC(=O)c1ccc(Cn2cc(Cl)cn2)cc1 | -0.2 | 9.2 | 11.2 | 2.6 | 0.9
SMILES | LEDGF integ inh | ARFGAP1 inh | ASAP1 inh | TDP2 inh | Casp6 inh
O=C(CSc1ccsc1[N+](=O)[O-])NCc1ccco1 | 1.0 | -7.0 | -2.1 | -3.8 | 46.3*
CN(C)c1ccc(C=c2c3cc([N+](=O)[O-])ccc3n3c2cc(-c2ccccc2)[n+]3C)cc1 | -4.3 | 39.1* | 19.5 | -5.8 | -2.1
Cc1ccc(NC(=O)c2noc3c2CCC3)cc1C | 5.9 | -15.0 | -0.2 | 9.7 | 53.7*
Cc1ccc(C(=O)O)cc1NC(=S)NC(=O)c1ccc(COc2ccccc2)cc1 | -0.3 | -5.8 | -2.1 | -3.7 | 37.6*
Cc1ccc(-c2csc(NC(=O)/C=C/c3ccco3)c2C(=O)O)cc1 | 12.6 | 1.9 | -3.3 | -0.9 | 75.4*
COc1ccc(OC)c(S(=O)(=O)Nc2cccc3c(O)cccc23)c1 | 0.9 | 5.8 | 14.7 | -5.0 | 5.1
COc1ccc(C2SCC(C(=O)O)N2C(C)=O)cc1OC (stereo unspecified) | 0.7 | 26.8* | -1.9 | 2.9 | -1.8
COc1ccc(-c2cc(C#N)nc(N3CCNCC3)n2)cc1 | 2.4 | 75.3* | 53.5* | -15.5 | /
Cc1ccc(S(=O)(=O)N[C@@H]2CC[C@@H](CCNC(=O)C3CCCCC3)O[C@@H]2CO)cc1 | / | / | / | / | -1.1
C[C@H](CO)N1C[C@H](C)[C@H](CN(C)C(=O)Cc2cccnc2)Oc2ncc(C#CCN(C)C)cc2C1=O | / | / | / | / | -17.9
CNC(=O)C(=O)Nc1c(C)cc(C)cc1C | -1.5 | 10.8 | -14.1 | -10.5 | /
COc1cc(N(C)C)ccc1C=c1c2ccccc2n2c1cc(-c1ccccc1)[n+]2C | -0.8 | 12.6 | 35.6* | 10.2 | 61.3*
Cc1cccc(C(=O)Nc2cccc(NC(=O)c3ccccc3)c2)c1 | 4.7 | 11.9 | 9.6 | -14.3 | 54.3*
CCCCn1c(NS(=O)(=O)c2ccc(C)cc2)c(S(=O)(=O)c2ccccc2)c2nc3ccccc3nc21 | 11.6 | 8.7 | 18.4 | 58.0* | -3.2
C[C@@H]1CN([C@@H](C)CO)S(=O)(=O)c2ccc(-c3ccc(C#N)cc3)cc2O[C@@H]1CN(C)Cc1ccccn1 | -3.1 | 0.3 | 8.8 | 7.7 | 44.7*!
O=C1CS/C(=N\N=C\c2ccco2)N1c1ccccc1 | 9.8 | -6.5 | -0.7 | 8.4 | 57.3*
O=C(O)C1CSC(c2ccco2)N1 (stereo unspecified) | 48.3* | -2.8 | 10.2 | -0.1 | 85.8*
CCN(CC(=O)Nc1c(F)cccc1F)C(=O)c1cccc(-n2cccc2)c1 | 2.9 | 5.0 | -0.2 | 17.0 | 32.4
CCc1nnc(N/N=C/c2c(C)[nH]c3ccccc23)n1N | 68.4* | 6.6 | 17.4 | 59.3* | 4.5
O=S(=O)(O)c1cccc2cccc(Nc3ccccc3)c12 | -1.5 | -2.1 | -2.9 | 12.8 | 56.2*
Cn1c(=O)c2ccccc2n(Cc2ccccc2F)c1=O | 2.1 | 4.0 | 4.2 | -0.1 | /
COc1ccc(C(=O)Nc2cc(C(=O)O)cc(C(=O)O)c2)cc1Cl | -2.1 | -6.3 | 21.5 | -4.5 | 81.6*
Cc1ccc(N(CC(=O)N/N=C/c2cc(C)n(-c3ccccc3)c2C)S(C)(=O)=O)c(C)c1 | -1.2 | 2.9 | -4.7 | 5.4 | /
